# From ChEMBL document CHEMBL5096186, “Design, Synthesis, and Biological Evaluation of Novel Pyrimido[4,5-b]indole Derivatives Against Gram-Negative Multidrug-Resistant Pathogens” (J Med Chem, 2021)
# Tests used:
# [1] = Metabolic stability in human liver microsome assessed as elimination half life at 0.1 uM in presence of NADPH incubated upto 60 mins by LC-MS/MS analysis; assay type: ADME; conditions: liver microsomes, read-out: beta t1/2
# Summary of the method: (§1)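 Compound at 0.1 μM final, in 0.01% DMSO with 0.005% BSA. Incubated with rat or human liver microsomes at 0.33 mg/mL in 0.1 M Tris-HCl, pH 7.4, with 5 mM MgCl₂ and 1 mM NADPH, at 37 °C. Samples at 0, 7, 17, 30 and 60 min quenched with cold methanol and analysed by LC-MS/MS. Half-life, Cl_int and MF% derived as previously described.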
# Pseudomonas aeruginosa [2] = experiment: Antibacterial activity against wild type Pseudomonas aeruginosa ATCC 27853 assessed as reduction in bacterial growth incubated for 18 to 20 hrs by CLSI based microdilution method; assay type: functional; conditions: time 18-20 hrs
# Summary of the method: (§2)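 CLSI broth microdilution. Compounds in DMSO (levofloxacin and meropenem in water), serial twofold dilutions in broth, 64 to 0.008 μg/mL. […] Results reported as MIC ranges across strains.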
# Klebsiella pneumoniae [3] = experiment: Antibacterial activity agains wild type Klebsiella pneumoniae ATCC BAA-2470 assessed as reduction in bacterial growth incubated for 18 to 20 hrs by CLSI based microdilution method; assay type: functional; conditions: time 18-20 hrs
# Summary of the method: (§3)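 Broth microdilution per CLSI. Compounds dissolved in DMSO (levofloxacin and meropenem in water) as 64 μg/mL stock, then serial twofold dilutions in broth giving 64 to 0.008 μg/mL. […] Clinical isolates tested as several strains per group; racemic GP-1 served as positive control; values given as MIC ranges.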
# Escherichia coli [4] = experiment: Antibacterial activity against multidrug resistant wild type Escherichia coli NCTC 13353 assessed as reduction in bacterial growth incubated for 18 to 20 hrs by CLSI based microdilution method; assay type: functional; conditions: time 18-20 hrs; summary of the method: as §3
# [5] = Elimination half life in Sprague-Dawley rat at 5 mg/kg, iv measured upto 24 hrs by LC-MS/MS analysis; assay type: ADME, organism-based; conditions: in vivo, read-out: beta t1/2 (converted)
# Summary of the method: (§4)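 Male Sprague-Dawley rats, n = 3 per group, single intravenous dose. For 4 mg/kg: 180–280 g rats, vehicle 5% DMSO + 5% EtOH + 40% PEG300 + 50% saline, blood from the retrobulbar vein at 0.05–24 h. For 5 and 20 mg/kg: 180–300 g rats, vehicle 5% DMSO + 5% solutol + 90% saline, sampled at 0.083–24 h. Plasma quantified by LC/MS/MS. Parameters from mean plasma concentration by noncompartmental analysis; values are mean ± standard deviation.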
# [6] = target: Voltage-gated inwardly rectifying potassium channel KCNH2 (Homo sapiens, UniProt Q12809); experiment: Inhibition of hERG potassium channel assessed as […] at -80 mV holding potential incubated for 120 seconds by whole cell-automated voltage clamp analysis assay; assay type: toxicity
# Sequence of Voltage-gated inwardly rectifying potassium channel KCNH2 (Q12809 whole entry): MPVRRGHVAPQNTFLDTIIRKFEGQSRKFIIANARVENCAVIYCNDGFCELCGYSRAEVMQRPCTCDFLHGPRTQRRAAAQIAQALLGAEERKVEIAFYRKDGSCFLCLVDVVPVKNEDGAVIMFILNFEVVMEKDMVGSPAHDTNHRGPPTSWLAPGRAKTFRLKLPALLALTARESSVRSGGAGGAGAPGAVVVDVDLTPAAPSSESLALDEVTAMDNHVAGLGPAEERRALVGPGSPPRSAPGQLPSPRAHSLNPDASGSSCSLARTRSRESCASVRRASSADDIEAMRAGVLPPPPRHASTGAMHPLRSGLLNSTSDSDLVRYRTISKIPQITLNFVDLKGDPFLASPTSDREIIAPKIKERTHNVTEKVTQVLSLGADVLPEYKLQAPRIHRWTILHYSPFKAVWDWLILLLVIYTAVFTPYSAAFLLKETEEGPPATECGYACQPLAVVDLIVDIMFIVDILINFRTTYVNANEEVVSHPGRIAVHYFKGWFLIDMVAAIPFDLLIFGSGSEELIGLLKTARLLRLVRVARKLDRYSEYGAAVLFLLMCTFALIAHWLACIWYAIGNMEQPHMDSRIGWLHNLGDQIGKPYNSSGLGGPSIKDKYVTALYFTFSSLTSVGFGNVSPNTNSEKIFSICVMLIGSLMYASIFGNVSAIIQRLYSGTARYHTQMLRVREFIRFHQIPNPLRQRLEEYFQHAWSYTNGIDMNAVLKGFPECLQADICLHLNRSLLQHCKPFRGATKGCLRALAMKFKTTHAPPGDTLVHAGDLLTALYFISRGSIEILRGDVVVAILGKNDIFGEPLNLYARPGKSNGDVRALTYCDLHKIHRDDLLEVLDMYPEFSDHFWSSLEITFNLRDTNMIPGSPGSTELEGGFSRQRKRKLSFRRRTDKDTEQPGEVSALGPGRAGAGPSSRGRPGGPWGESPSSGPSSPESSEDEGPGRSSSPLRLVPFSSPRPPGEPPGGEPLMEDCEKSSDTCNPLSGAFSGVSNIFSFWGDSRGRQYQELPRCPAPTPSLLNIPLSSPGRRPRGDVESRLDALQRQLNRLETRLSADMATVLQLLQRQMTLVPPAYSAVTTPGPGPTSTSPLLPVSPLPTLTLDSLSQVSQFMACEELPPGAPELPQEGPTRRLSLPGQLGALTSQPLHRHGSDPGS
# Summary of the method: (§5)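 Automated whole-cell patch clamp, holding potential −80 mV. Voltage protocol applied every 20 s. Baseline set with external solution containing 0.1% DMSO and stabilised 3 min. Compound applied until steady state, at least 3 min, then washout. Maximum tested concentration 40 μM, or 3 μM for cisapride as positive control.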
# [7] = Metabolic stability in human liver microsome assessed as intrinsic clearance at 0.1 uM in presence of NADPH incubated upto 60 mins by LC-MS/MS analysis; assay type: ADME; conditions: microsomes, 1 h; summary of the method: as §1
# [8] = Clearance in Sprague-Dawley rat at 5 mg/kg, iv measured upto 24 hrs by LC-MS/MS analysis; assay type: ADME, organism-based; conditions: in vivo; summary of the method: as §4
# Escherichia coli [9] = experiment: Antibacterial activity against ESBL-producing multidrug resistant Escherichia coli assessed as reduction in bacterial growth incubated for 18 to 20 hrs by CLSI based microdilution method; assay type: functional; conditions: time 18-20 hrs; summary of the method: as §3
# [10] = Metabolic stability in rat liver microsome assessed as intrinsic clearance at 0.1 uM in presence of NADPH incubated upto 60 mins by LC-MS/MS analysis; assay type: ADME; conditions: microsomes, 1 h; summary of the method: as §1
# [11] = target: hERG (KCNH2) potassium channel (Homo sapiens, UniProt Q12809); experiment: Inhibition of hERG potassium channel assessed as maximum inhibition rate at 40 uM at -80 mV holding potential incubated for 120 seconds by whole cell-automated voltage clamp analysis assay relative to control; assay type: toxicity; conditions: time 120 sec; summary of the method: as §5
# Sequence of hERG (KCNH2) potassium channel (Q12809 whole entry): as above
# Klebsiella pneumoniae [12] = experiment: Antibacterial activity agains wild type Klebsiella pneumoniae ATCC BAA-1705 assessed as reduction in bacterial growth incubated for 18 to 20 hrs by CLSI based microdilution method; assay type: functional; conditions: time 18-20 hrs; summary of the method: as §2
# [13] = Metabolic stability in rat liver microsome assessed as metabolic bioavailability at 0.1 uM in presence of NADPH incubated upto 60 mins by LC-MS/MS analysis; assay type: ADME; conditions: liver microsomes; summary of the method: as §1
# [14] = Metabolic stability in human liver microsome assessed as metabolic bioavailability at 0.1 uM in presence of NADPH incubated upto 60 mins by LC-MS/MS analysis; assay type: ADME; conditions: liver microsomes; summary of the method: as §1
# Escherichia coli [15] = experiment: Antibacterial activity against multidrug resistant wild type Escherichia coli ATCC BAA-2340 assessed as reduction in bacterial growth incubated for 18 to 20 hrs by CLSI based microdilution method; assay type: functional; conditions: time 18-20 hrs; summary of the method: as §3
# Acinetobacter baumannii [16] = experiment: Antibacterial activity agains OXA23-producing multidrug resistant Acinetobacter baumannii assessed as reduction in bacterial growth incubated for 18 to 20 hrs by CLSI based microdilution method; assay type: functional; conditions: time 18-20 hrs; summary of the method: as §3
# Pseudomonas aeruginosa [17] = experiment: Antibacterial activity against IMP4-producing multidrug resistant Pseudomonas aeruginosa assessed as reduction in bacterial growth incubated for 18 to 20 hrs by CLSI based microdilution method; assay type: functional; conditions: time 18-20 hrs; summary of the method: as §3
# [18] = Metabolic stability in rat liver microsome assessed as elimination half life at 0.1 uM in presence of NADPH incubated upto 60 mins by LC-MS/MS analysis; assay type: ADME; conditions: liver microsomes, read-out: beta t1/2; summary of the method: as §1
# [19] = MRT in Sprague-Dawley rat at 5 mg/kg, iv measured upto 24 hrs by LC-MS/MS analysis; assay type: ADME, organism-based; conditions: in vivo; summary of the method: as §4
# [20] = Volume of distribution at the steady state in Sprague-Dawley rat at 5 mg/kg, iv measured upto 24 hrs by LC-MS/MS analysis; assay type: ADME, organism-based; conditions: in vivo, read-out: Vdss; summary of the method: as §4
# Klebsiella pneumoniae [21] = experiment: Antibacterial activity against KPC2-producing multidrug resistant Klebsiella pneumoniae assessed as reduction in bacterial growth incubated for 18 to 20 hrs by CLSI based microdilution method; assay type: functional; conditions: time 18-20 hrs; summary of the method: as §3
# Acinetobacter baumannii [22] = experiment: Antibacterial activity against wild type Acinetobacter baumannii NCTC 13304 assessed as reduction in bacterial growth incubated for 18 to 20 hrs by CLSI based microdilution method; assay type: functional; conditions: time 18-20 hrs; summary of the method: as §3
# [23] = AUC (0 to infinity) in Sprague-Dawley rat at 5 mg/kg, iv measured upto 24 hrs by LC-MS/MS analysis; assay type: ADME, organism-based; set-up: time < 24 hrs, dose 5 mg/kg, route iv; conditions: in vivo; summary of the method: as §4
smiles,measurement,setting,value
[2H]C([2H])([2H])Nc1cc(F)cc2c1[nH]c1nc(Oc3cnc(C)nc3)nc(N3CC(=C(C)C(C)N)C3)c12 (stereo not drawn),half-life at 0.1 µM,[1],3.47 h
same,MIC,Pseudomonas aeruginosa [2],2 µg/mL
same,MIC,Klebsiella pneumoniae [3],2 µg/mL
same,MIC,Escherichia coli [4],0.125 µg/mL
same,half-life,[5],7.2 h
same,IC50,[6],> 40 µM
same,CLH,[7],10.1 mL/min/g
same,clearance,[8],121 mL/min/kg
same,MIC,Escherichia coli [9],0.25 µg/mL
same,CLH,[10],104 mL/min/g
same,"inhibition at 2 min, 40 µM",[11],14.2%
same,MIC,Klebsiella pneumoniae [12],4 µg/mL
same,"Fh at 1 h, 0.1 µM",[13],30%
same,"Fh at 1 h, 0.1 µM",[14],66%
same,MIC,Escherichia coli [15],0.25 µg/mL
same,MIC,Acinetobacter baumannii [16],0.25 µg/mL
same,MIC,Pseudomonas aeruginosa [17],4 µg/mL
same,half-life at 0.1 µM,[18],0.337 h
same,MRT,[19],5.9 h
same,Vd,[20],43.2 L/kg
same,MIC,Klebsiella pneumoniae [21],1 µg/mL
same,MIC,Acinetobacter baumannii [22],0.25 µg/mL
same,AUC(0-inf),[23],696 ng·h/mL
